What was measured:
[1] = Apparent permeability from basolateral to apical side in human Caco2 cells at 10 uM incubated for 1 hr by HPLC-MS/MS analysis; assay type: ADME, cell-based; conditions: Caco-2
Rattus norvegicus = test: Apparent clearance during terminal phase in Sprague-Dawley rat at 5 mg/kg, iv; assay type: ADME, organism-based; conditions: in vivo
[2] = biological target: Transcription initiation factor TFIID subunit 1 (Homo sapiens) (UniProt P21675); test: Binding affinity to human His6-tagged TAF1 bromodomain 1 (R1377 to D1503 residues) expressed in Escherichia coli BL21(DE3) cells at 200 uM incubated for 30 mins by SYPRO orange staining based fluorescence thermal shift assay
Outline: (§1)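 His6-tagged bromodomain constructs expressed in E. coli BL21(DE3) (grown at 25 °C to OD600 ~1.0, induced with 0.1 mM IPTG at 16 °C for 16 h). Purified by Ni affinity then gel filtration. Final 10 μM protein and 200 μM compound in 10 mM HEPES pH 7.5, 150 mM NaCl, DMSO ≤1%. SYPRO Orange 1:1000, 30 min on ice. Melt 30–75 °C at 0.3 °C/min. Triplicates. Tm from Boltzmann fit; ΔTm = Tm with minus without compound.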

[3] = Metabolic stability in rat liver microsomes assessed as parent compound remaining at 1 uM incubated for 40 mins by HPLC-MS/MS analysis in presence of NADPH; assay type: ADME; conditions: read-out: Stability
[4] = Half life in Sprague-Dawley rat at 30 mg/kg, po; assay type: ADME, organism-based; conditions: in vivo
[5] = Cmax in Sprague-Dawley rat at 5 mg/kg, iv after 0.033 to 24 hrs; assay type: ADME, organism-based; design: dose 5 mg/kg, route intravenous; conditions: in vivo
[6] = Half life in Sprague-Dawley rat at 5 mg/kg, iv; assay type: ADME, organism-based; conditions: in vivo
[7] = Apparent permeability from apical to basolateral side in human Caco2 cells at 10 uM incubated for 1 hr by HPLC-MS/MS analysis; assay type: ADME, cell-based; conditions: Caco-2
[8] = Tmax in Sprague-Dawley rat at 30 mg/kg, po; assay type: ADME, organism-based; conditions: in vivo
[9] = AUC (0 to t) in Sprague-Dawley rat at 30 mg/kg, po; assay type: ADME, organism-based; conditions: in vivo
[10] = AUC (0 to infinity) in Sprague-Dawley rat at 30 mg/kg, po; assay type: ADME, organism-based; design: dose 30 mg/kg, route oral, time infinity; conditions: in vivo
[11] = biological target: Bromodomain adjacent to zinc finger domain protein 2B (Homo sapiens) (UniProt Q9UIF8); test: Binding affinity to human His6-tagged BAZ2B (S1858 to S1972 residues) expressed in Escherichia coli BL21(DE3) cells at 200 uM incubated for 30 mins by SYPRO orange staining based fluorescence thermal shift assay; outline: as §1
[12] = Cmax in Sprague-Dawley rat at 30 mg/kg, po after 0.083 to 24 hrs; assay type: ADME, organism-based; design: dose 30 mg/kg, route oral; conditions: in vivo
[13] = biological target: T1, Bromodomain-containing protein 9 (Homo sapiens) (UniProt Q9H8M2); test: Binding affinity to human His6-tagged BRD9 (L14 to Q134 residues) expressed in Escherichia coli BL21(DE3) cells at 200 uM incubated for 30 mins by SYPRO orange staining based fluorescence thermal shift assay; outline: as §1
T1 sequence (whole entry): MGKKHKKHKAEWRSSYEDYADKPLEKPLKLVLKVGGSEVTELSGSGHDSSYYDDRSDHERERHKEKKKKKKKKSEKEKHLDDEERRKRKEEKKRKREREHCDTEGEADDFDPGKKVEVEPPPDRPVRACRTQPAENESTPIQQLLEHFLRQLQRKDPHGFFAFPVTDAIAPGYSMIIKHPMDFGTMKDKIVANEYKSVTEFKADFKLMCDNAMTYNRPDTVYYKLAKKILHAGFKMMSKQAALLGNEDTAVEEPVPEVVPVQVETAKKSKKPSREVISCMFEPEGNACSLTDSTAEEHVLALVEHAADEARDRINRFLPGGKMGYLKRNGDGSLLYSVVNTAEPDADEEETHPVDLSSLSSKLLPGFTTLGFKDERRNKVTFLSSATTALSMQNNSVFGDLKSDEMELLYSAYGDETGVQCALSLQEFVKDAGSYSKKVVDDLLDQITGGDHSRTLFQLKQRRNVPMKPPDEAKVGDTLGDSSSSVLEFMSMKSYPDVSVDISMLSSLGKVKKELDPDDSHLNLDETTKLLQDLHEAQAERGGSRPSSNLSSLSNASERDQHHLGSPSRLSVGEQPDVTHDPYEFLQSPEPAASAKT

[14] = biological target: Histone-lysine N-methyltransferase ASH1L (Homo sapiens) (UniProt Q9NR48); test: Binding affinity to human His6-tagged ASH1L (E2433 to E2564 residues) expressed in Escherichia coli BL21(DE3) cells at 200 uM incubated for 30 mins by SYPRO orange staining based fluorescence thermal shift assay; outline: as §1
[15] = Efflux ratio of apparent permeability from basolateral to apical side over apical to basolateral side in human Caco2 cells at 10 uM incubated for 1 hr by HPLC-MS/MS analysis; assay type: ADME, cell-based; conditions: Caco-2
[16] = Metabolic stability in rat liver microsomes assessed as parent compound remaining at 10 uM incubated for 40 mins by HPLC-MS/MS analysis in presence of NADPH; assay type: ADME; conditions: read-out: Stability
[17] = Oral bioavailability in Sprague-Dawley rat at 30 mg/kg, after 0.083 to 24 hrs; assay type: ADME, organism-based; conditions: in vivo
[18] = Half life in Sprague-Dawley rat at 20 mg/kg, po; assay type: ADME, organism-based; conditions: in vivo
[19] = Oral bioavailability in Sprague-Dawley rat at 20 mg/kg, after 0.083 to 24 hrs; assay type: ADME, organism-based; conditions: in vivo
[20] = Tmax in Sprague-Dawley rat at 20 mg/kg, po; assay type: ADME, organism-based; conditions: in vivo
[21] = Cmax in Sprague-Dawley rat at 20 mg/kg, po after 0.083 to 24 hrs; assay type: ADME, organism-based; design: dose 20 mg/kg, route oral; conditions: in vivo
[22] = AUC (0 to infinity) in Sprague-Dawley rat at 20 mg/kg, po; assay type: ADME, organism-based; design: dose 20 mg/kg, route oral, time infinity; conditions: in vivo
[23] = AUC (0 to t) in Sprague-Dawley rat at 20 mg/kg, po; assay type: ADME, organism-based; conditions: in vivo

Sequence of Bromodomain adjacent to zinc finger domain protein 2B (Homo sapiens) (Q9UIF8 whole entry, the tested form may be a part): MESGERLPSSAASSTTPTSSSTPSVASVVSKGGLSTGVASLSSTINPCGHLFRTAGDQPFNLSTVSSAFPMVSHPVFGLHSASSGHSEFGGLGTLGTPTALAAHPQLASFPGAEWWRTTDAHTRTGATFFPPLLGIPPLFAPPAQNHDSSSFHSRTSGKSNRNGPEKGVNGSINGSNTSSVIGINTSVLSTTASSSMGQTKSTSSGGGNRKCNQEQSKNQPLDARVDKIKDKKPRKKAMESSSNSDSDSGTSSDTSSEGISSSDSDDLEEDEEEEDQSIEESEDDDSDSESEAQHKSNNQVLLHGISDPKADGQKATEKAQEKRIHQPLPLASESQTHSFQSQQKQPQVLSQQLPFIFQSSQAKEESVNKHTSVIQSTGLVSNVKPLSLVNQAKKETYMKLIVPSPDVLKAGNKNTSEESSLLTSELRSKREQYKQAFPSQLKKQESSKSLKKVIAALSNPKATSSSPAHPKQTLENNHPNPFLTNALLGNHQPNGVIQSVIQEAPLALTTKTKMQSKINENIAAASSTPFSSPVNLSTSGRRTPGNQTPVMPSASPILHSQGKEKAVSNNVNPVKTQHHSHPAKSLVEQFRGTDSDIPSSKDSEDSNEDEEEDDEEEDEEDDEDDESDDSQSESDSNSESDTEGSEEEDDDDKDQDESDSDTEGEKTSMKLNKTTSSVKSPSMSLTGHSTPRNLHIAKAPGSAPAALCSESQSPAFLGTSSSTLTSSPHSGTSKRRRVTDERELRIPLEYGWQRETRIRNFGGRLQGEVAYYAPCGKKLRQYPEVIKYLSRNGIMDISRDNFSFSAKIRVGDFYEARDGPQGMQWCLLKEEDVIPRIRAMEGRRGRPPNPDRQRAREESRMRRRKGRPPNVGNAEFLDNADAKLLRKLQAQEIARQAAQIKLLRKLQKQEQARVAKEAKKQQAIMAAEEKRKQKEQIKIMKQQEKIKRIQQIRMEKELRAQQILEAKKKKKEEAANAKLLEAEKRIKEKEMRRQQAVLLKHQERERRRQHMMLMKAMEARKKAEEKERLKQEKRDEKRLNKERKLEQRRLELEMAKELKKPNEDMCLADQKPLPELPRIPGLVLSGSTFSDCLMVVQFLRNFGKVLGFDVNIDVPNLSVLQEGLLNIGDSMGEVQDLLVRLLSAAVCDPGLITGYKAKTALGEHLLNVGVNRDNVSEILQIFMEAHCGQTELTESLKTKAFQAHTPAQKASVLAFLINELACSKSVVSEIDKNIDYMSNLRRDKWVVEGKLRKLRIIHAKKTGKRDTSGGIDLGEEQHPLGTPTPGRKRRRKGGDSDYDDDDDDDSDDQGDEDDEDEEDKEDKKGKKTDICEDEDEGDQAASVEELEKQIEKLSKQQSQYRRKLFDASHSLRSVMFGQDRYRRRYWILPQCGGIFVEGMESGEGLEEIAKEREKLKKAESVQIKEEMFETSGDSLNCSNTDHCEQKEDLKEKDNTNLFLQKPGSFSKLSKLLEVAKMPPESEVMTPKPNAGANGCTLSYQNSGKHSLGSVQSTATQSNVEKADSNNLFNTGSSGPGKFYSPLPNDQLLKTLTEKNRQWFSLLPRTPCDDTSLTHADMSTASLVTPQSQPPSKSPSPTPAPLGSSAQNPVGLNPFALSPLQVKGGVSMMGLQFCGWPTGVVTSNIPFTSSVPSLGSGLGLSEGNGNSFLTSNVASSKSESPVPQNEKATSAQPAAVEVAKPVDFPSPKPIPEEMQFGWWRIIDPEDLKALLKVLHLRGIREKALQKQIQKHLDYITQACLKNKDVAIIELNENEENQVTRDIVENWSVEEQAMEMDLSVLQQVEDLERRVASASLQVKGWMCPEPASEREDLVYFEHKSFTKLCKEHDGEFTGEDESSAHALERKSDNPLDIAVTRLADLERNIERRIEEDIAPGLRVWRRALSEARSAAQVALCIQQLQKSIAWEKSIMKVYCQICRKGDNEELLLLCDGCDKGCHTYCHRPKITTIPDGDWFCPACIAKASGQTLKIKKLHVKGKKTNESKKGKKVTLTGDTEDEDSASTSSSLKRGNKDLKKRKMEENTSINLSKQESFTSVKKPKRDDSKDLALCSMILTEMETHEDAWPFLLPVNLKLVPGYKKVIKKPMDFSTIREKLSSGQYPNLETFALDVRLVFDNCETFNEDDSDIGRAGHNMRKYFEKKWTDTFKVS
Sequence of Transcription initiation factor TFIID subunit 1 (Homo sapiens) (P21675 whole entry, the tested form may be a part): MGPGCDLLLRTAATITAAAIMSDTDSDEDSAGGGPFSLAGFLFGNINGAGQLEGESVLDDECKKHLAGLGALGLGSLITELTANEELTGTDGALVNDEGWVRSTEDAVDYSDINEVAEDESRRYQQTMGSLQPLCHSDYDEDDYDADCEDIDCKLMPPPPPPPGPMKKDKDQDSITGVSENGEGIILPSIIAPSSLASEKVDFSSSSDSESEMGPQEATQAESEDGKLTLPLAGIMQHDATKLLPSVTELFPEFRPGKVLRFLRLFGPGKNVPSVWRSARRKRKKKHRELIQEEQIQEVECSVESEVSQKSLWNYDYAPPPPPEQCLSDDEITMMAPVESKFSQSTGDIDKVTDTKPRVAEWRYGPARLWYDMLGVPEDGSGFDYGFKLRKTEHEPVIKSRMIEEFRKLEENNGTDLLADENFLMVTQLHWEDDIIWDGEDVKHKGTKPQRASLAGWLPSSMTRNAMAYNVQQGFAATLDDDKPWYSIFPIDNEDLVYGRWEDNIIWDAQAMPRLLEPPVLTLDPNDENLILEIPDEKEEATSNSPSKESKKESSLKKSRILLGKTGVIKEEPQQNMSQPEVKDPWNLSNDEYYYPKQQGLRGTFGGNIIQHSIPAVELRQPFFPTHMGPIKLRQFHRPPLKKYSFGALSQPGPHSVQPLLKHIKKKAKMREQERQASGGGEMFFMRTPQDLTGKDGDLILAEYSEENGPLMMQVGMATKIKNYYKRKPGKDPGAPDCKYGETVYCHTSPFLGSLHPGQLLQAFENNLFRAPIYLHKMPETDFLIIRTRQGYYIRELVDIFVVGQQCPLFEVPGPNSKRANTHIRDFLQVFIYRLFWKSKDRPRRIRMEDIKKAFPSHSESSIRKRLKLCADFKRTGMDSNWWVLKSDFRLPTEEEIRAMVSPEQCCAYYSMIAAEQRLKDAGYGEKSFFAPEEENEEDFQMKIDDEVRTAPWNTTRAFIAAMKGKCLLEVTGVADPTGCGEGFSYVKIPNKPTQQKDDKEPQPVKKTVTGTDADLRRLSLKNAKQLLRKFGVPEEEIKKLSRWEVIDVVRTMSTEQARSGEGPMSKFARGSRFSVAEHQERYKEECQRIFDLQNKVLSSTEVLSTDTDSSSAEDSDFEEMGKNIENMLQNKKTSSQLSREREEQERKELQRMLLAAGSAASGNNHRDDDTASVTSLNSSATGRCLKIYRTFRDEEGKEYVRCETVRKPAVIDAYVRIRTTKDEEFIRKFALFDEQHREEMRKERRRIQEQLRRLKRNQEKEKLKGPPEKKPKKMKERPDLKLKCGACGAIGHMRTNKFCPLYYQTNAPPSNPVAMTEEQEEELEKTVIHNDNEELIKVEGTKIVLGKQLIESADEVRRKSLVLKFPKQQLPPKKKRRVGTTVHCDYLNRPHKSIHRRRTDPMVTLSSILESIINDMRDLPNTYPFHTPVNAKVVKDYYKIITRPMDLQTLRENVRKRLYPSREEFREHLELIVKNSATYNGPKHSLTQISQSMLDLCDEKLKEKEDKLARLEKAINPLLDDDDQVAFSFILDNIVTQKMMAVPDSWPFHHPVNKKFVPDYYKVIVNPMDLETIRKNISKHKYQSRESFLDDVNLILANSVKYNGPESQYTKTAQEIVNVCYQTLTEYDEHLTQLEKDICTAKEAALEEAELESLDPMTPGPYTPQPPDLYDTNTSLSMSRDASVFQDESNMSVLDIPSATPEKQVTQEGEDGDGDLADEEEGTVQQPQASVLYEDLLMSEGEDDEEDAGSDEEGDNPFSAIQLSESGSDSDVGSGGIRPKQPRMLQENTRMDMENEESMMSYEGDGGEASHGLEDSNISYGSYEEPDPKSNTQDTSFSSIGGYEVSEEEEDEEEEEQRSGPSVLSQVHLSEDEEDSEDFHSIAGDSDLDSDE

Papp B→A at 1 h, 10 µM [1]	ΔTm [2]	remaining at 40 min, 1 µM [3]	Cmax [5]	half-life [6]	Papp A→B at 1 h, 10 µM [7]	ΔTm [11]	ΔTm [13]	ΔTm [14]	remaining at 40 min, 10 µM [16]	Compound	also measured
28 ×10⁻⁶ cm/s	0.2 °C	4.5%	875 ng/mL	1.13 h	21.2 ×10⁻⁶ cm/s	0.9 °C	-0.2 °C	0.8 °C	57.5%	CCN1C(=O)c2cccc3c(S(=O)(=O)NC4CCCCC4)ccc1c23	CLz/F (Rattus norvegicus): 102 mL/min/kg; half-life [4]: 1.74 h; Tmax [8]: 0.42 h; AUC(0-t) [9]: 80.3 ng·h/mL; AUC(0-inf) [10]: 85.6 ng·h/mL; Cmax [12]: 37.3 ng/mL; efflux ratio at 1 h, 10 µM [15]: 1.3; bioavailability [17]: 1.7%
30.9 ×10⁻⁶ cm/s	-0.1 °C	57.2%	2170 ng/mL	0.98 h	12.7 ×10⁻⁶ cm/s	1.2 °C	2.3 °C	-1.1 °C	> 85%	CCN1C(=O)c2cccc3c(NS(=O)(=O)c4cc(Br)ccc4OC)ccc1c23	half-life [18]: 3.95 h; bioavailability [19]: 76.8%; Tmax [20]: 0.42 h; Cmax [21]: 516 ng/mL; AUC(0-inf) [22]: 2210 ng·h/mL; AUC(0-t) [23]: 2200 ng·h/mL

Source: ChEMBL document CHEMBL3779865, “Discovery of Benzo[cd]indol-2(1H)-ones as Potent and Specific BET Bromodomain Inhibitors: Structure-Based Virtual Screening, Optimization, and Biological Evaluation” (J Med Chem, 2016)
